Test results from ChEMBL document CHEMBL1145431, “Improved anti-osteoporosis potency and reduced endometrial membrane hyperplasia during hormone replacement therapy with estrogen-RGD peptide conjugates” (2007).
Where a SMILES comes first, the peptide text is derived from it. The star is where a group is joined. X1 = C[C@]12CC[C@@H]3c4ccc(OCC(=O)*)cc4CC[C@H]3[C@@H]1CCC2O

Columns and labels:
Mus musculus [1] = assay: Effect on dry weight of femurs in mouse at 0.1103 mmol/kg, po; type: functional, Femur
Summary of the method: (§1)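 Female Kuiming mice (7 weeks old, 30.7 ± 3.1 g) under abdominal OVX, sham group abdominorotomy only. From day 5 after surgery, dosed orally once daily for 4 weeks at 110.3 × 10-3 mmol/kg in 0.5% CMC (0.2 mL), vehicle group CMC alone. Blood drawn retro-orbitally, then left femur and organs removed under pentobarbital (40.0 mg/kg, i.p.).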

Mus musculus [2] = assay: Effect on serum calcium level in mouse at 0.1103 mmol/kg, po; type: functional
Summary of the method: (§2)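 Oral OVX Kuiming mouse model, dosed daily for 4 weeks at 110.3 × 10-3 mmol/kg in 0.5% CMC. Retro-orbital blood stood 30 min at room temperature and was spun at 3000 g for 20 min. Serum kept at -20 °C. Calcium read by o-methylphenolphthalein complexone, phosphorus by molybdenum blue, ALP by activity on disodium phenylphosphate substrate.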

Mus musculus [3] = assay: Effect on serum phosphorous Concentration in mouse at 0.110 mmol/kg, po; type: functional; summary of the method: as §2
Mus musculus [4] = assay: Effect on lung weight in mouse at 0.1103 mmol/kg, po; type: functional; summary of the method: as §1
Mus musculus [5] = assay: Effect on spleen weight in mouse at 0.1103 mmol/kg, po; type: functional; summary of the method: as §1
Mus musculus [6] = assay: Increase in body weight in ovariectomized mouse at 0.1103 mmol/kg, ip once daily for 4 weeks; type: functional
Summary of the method: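 Female Kuiming mice (30.7 ± 3.1 g) underwent abdominal OVX; the sham group had abdominorotomy only. From day 5 after surgery, i.p. dosing once daily for 4 weeks at 110.3 × 10-3 mmol/kg in aqueous 0.5% CMC. Body weight was recorded on the day of the last administration.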

Mus musculus [7] = assay: Effect on serum ALP lavel in ovariectomized mouse at 0.1103 mmol/kg, ip once daily for 4 weeks; type: functional
Summary of the method: (§3)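 OVX Kuiming mice dosed i.p. daily for 4 weeks in 0.5% CMC. Blood taken retro-orbitally on the day after the last dose, stood 30 min, spun at 3000 g for 20 min, serum stored at -20 °C. Calcium by o-methylphenolphthalein complexone, phosphorus by molybdenum blue, ALP by activity with disodium phenylphosphate substrate.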

Mus musculus [8] = assay: Effect on serum calcium level in ovariectomized mouse at 0.1103 mmol/kg, ip once daily for 4 weeks; type: functional; summary of the method: as §3
Mus musculus [9] = assay: Effect on serum phosphorus level in ovariectomized mouse at 0.1103 mmol/kg, ip once daily for 4 weeks; type: functional; summary of the method: as §3
Mus musculus [10] = assay: Effect on dry weight of femurs in ovariectomized mouse at 0.1103 mmol/kg, ip once daily for 4 weeks; type: functional, Femur
Summary of the method: (§4)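 Female Kuiming mice (7 weeks, 30.7 ± 3.1 g) ovariectomized, sham group abdominorotomy. From day 5, i.p. once daily for 4 weeks at 110.3 × 10-3 mmol/kg in 0.5% CMC. Left femur cleaned, length measured, defatted in chloroform-methanol (2:1, 2 × 3 h), dried 120 °C 6 h for dry weight, ashed 800 °C 8 h. Mineral content = ash/dry weight. Ash dissolved in 6 N HCl and diluted. Ca by o-methylphenolphthalein complexone, P by molybdenum blue. Lungs and livers weighed directly.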

Mus musculus [11] = assay: Effect on femur ash weight in ovariectomized mouse at 0.1103 mmol/kg, ip once daily for 4 weeks; type: functional; summary of the method: as §4
Mus musculus [12] = assay: Effect on femur length in ovariectomized mouse at 0.1103 mmol/kg, ip once daily for 4 weeks; type: functional; summary of the method: as §4
Mus musculus [13] = assay: Effect on calcium level in ovariectomized mouse at 0.1103 mmol/kg, ip once daily for 4 weeks; type: functional; summary of the method: as §4
Mus musculus [14] = assay: Effect on phosphorus level in ovariectomized mouse at 0.1103 mmol/kg, ip once daily for 4 weeks; type: functional; summary of the method: as §4
Mus musculus [15] = assay: Effect on lung weight in ovariectomized mouse at 0.1103 mmol/kg, ip once daily for 4 weeks; type: functional; summary of the method: as §4
Mus musculus [16] = assay: Effect on liver weight in ovariectomized mouse at 0.110 mmol/kg, ip once daily for 4 weeks; type: functional; summary of the method: as §4
Mus musculus [17] = assay: Effect on uterus weight in ovariectomized mouse at 0.1103 mmol/kg, ip once daily for 4 weeks; type: functional
Summary of the method: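 Female Kuiming mice (7 weeks old, 30.7 ± 3.1 g), abdominal OVX under pentobarbital (40.0 mg/kg i.p.). From day 5 after surgery, i.p. injection once daily for 4 weeks, compound in aqueous 0.5% CMC prepared just before use. The day after the last dose, mice were anesthetized and killed, and lungs, livers, spleens and uteri were removed and weighed directly. n = 12, ANOVA, p < 0.05.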

Mus musculus [18] = assay: Effect on femur ash weight in recipient mouse at 0.055 mmol/kg, ip; type: functional
Summary of the method: (§5)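 Dose-response in OVX Kuiming mice, i.p. daily for 4 weeks in 0.5% CMC at 11.03, 55.15 or 110.3 × 10-3 mmol/kg. Left femur: length, then defatting, drying at 120 °C for 6 h (dry weight), ashing at 800 °C for 8 h. Ash/dry ratio gives mineral content. Ash Ca and P measured colorimetrically. Liver, lung and spleen weighed directly. n = 12, ANOVA.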

Mus musculus [19] = assay: Effect on femur ash weight in recipient mouse at 0.011 mmol/kg, ip; type: functional; summary of the method: as §5
Mus musculus [20] = assay: Effect on femur length in recipient mouse at 0.011 mmol/kg, ip; type: functional; summary of the method: as §5
Mus musculus [21] = assay: Effect on phosphorous level in mouse femur at 0.055 mmol/kg, ip; type: functional; summary of the method: as §5
Mus musculus [22] = assay: Effect on mineral level in mouse femur at 0.055 mmol/kg, ip; type: functional; summary of the method: as §5
Mus musculus [23] = assay: Effect on mineral level in mouse femur at 0.011 mmol/kg, ip; type: functional; conditions: in the assay text read “0.11 mmol/kg” for “0.011 mmol/kg”; summary of the method: as §5
Mus musculus [24] = assay: Effect on serum phosphorous level in mouse at 0.011 mmol/kg, ip; type: functional; conditions: in the assay text read “0.11 mmol/kg” for “0.011 mmol/kg”
Summary of the method: (§6)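 Dose-response in OVX Kuiming mice, i.p. daily for 4 weeks in 0.5% CMC at 11.03, 55.15 or 110.3 × 10-3 mmol/kg. Serum from retro-orbital blood (3000 g, 20 min). Calcium by o-methylphenolphthalein complexone, phosphorus by molybdenum blue, ALP by activity on disodium phenylphosphate. n = 12, ANOVA.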

Mus musculus [25] = assay: Effect on serum ALP level in mouse at 0.055 mmol/kg, ip; type: functional; summary of the method: as §6
Mus musculus [26] = assay: Effect on liver weight in mouse at 0.055 mmol/kg, ip; type: functional; summary of the method: as §5
Mus musculus [27] = assay: Effect on liver weight in mouse at 0.011 mmol/kg, ip; type: functional; summary of the method: as §5
Mus musculus [28] = assay: Effect on lung weight in mouse at 0.055 mmol/kg, ip; type: functional; summary of the method: as §5
Mus musculus [29] = assay: Effect on spleen weight in mouse at 0.055 mmol/kg, ip; type: functional; summary of the method: as §5
Mus musculus [30] = assay: Effect on spleen weight in mouse at 0.011 mmol/kg, ip; type: functional; summary of the method: as §5
Mus musculus [31] = assay: Effect on uterus weight in mouse at 0.055 mmol/kg, ip; type: functional
Summary of the method: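 Dose study in abdominally ovariectomized female Kuiming mice (30.7 ± 3.1 g). Daily i.p. dosing in aqueous 0.5% CMC from day 5 after surgery for 4 weeks, at 110.3, 55.15 or 11.03 × 10-3 mmol/kg. Liver, lung, spleen and uterus were removed after pentobarbital euthanasia and weighed. n = 12, ANOVA, p < 0.05.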

Mus musculus [32] = assay: Effect on serum phosphorous level in mouse at […] mmol/kg, ip; type: functional; summary of the method: as §3
Mus musculus [33] = assay: Effect on serum calcium level in mouse at 0.1103 mmol/kg, ip; type: functional; summary of the method: as §3
Mus musculus [34] = assay: Effect on serum ALP level in mouse at 0.1103 mmol/kg, ip; type: functional; summary of the method: as §3

SMILES: C[C@]12CC[C@@H]3c4ccc(OCC(=O)N[C@@H](CCCNC(=N)N)C(=O)NCC(=O)N[C@@H](CC(=O)O)C(=O)N[C@@H](Cc5ccccc5)C(=O)O)cc4CC[C@H]3[C@@H]1CCC2O (some centres undefined) (X1-RGDF-OH)
- Activity (Mus musculus [1]): 63.1 mg
- Activity (Mus musculus [2]): 2.04 mmol/L
- Activity (Mus musculus [3]): 1.6 mmol/L
- Activity (Mus musculus [4]): 165 mg
- Activity (Mus musculus [5]): 135 mg
- Activity (Mus musculus [6]): 33.1 g
- Activity (Mus musculus [7]): 31.529 U/L
- Activity (Mus musculus [8]): 2.005 mmol/L
- Activity (Mus musculus [9]): 1.605 mmol/L
- Activity (Mus musculus [10]): 64.2 mg
- Activity (Mus musculus [11]): 35.8 mg
- Activity (Mus musculus [12]): 1.635 cm
- Activity (Mus musculus [13]): 56.69%
- Activity (Mus musculus [14]): 25.46%
- Activity (Mus musculus [15]): 169 mg
- Activity (Mus musculus [16]): 1.395 g
- Activity (Mus musculus [17]): 55.4 mg
- Activity (Mus musculus [18]): 31.6 mg
- Activity (Mus musculus [19]): 20.8 mg
- Activity (Mus musculus [20]): 1.623 cm
- Activity (Mus musculus [21]): 24.845%
- Ratio (Mus musculus [22]): 0.504
- Ratio (Mus musculus [23]): 0.585
- Activity (Mus musculus [24]): 1.605 mmol/L
- Activity (Mus musculus [25]): 33.746 U/L
- Activity (Mus musculus [26]): 1.407 g
- Activity (Mus musculus [27]): 1.57 g
- Activity (Mus musculus [28]): 155 mg
- Activity (Mus musculus [29]): 123 mg
- Activity (Mus musculus [30]): 145 mg
- Activity (Mus musculus [31]): 55.3 mg
- Activity (Mus musculus [32]): 1.605 mmol/L
- Activity (Mus musculus [33]): 2.015 mmol/L
- Activity (Mus musculus [34]): 31.5 U/L
